Source: PubChem BioAssay (several laboratories)
Hits are enriched below; roughly 5.7% of the tested compounds scored in any of these assays.
SKKanGAS inh: blocks kanamycin growth of S. pyogenes SKKanGAS strain | AID 1662 | BacTiter-Glo, 6 h | 300,000 tested, 1.3% active | inhibition, % at 7.5 µM;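 active = mean replicate score, as percent of positive control median, at least 50; inconclusive = mean below 50 but one replicate at or above 50; inactive = mean and every replicate below 50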;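 also: strain carries kanamycin resistance gene driven by streptokinase promoter and grows in 40 µg/ml kanamycin; loss of luminescence reflects streptokinase promoter inhibition or plain growth inhibition; 0% = median of DMSO wells and 100% = positive control at its reference dose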
Mdm2-MdmX inh: human Mdm2/MdmX binding inhibition; SaOS-2 split-luciferase Mdm2/MdmX complementation, luminescence; inhibition, % at 8 µM; 330,000 tested, 3% active; AID 485346; O15151+Q00987;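 active = inhibition of at least 50% at 8 µM in the primary screen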
CSC inhib: cancer stem cell inhibition; cancer stem cell-like cells viability, luminescence; inhibition, % at 7.5 µM; 300,000 tested, 1.1% active; AID 2717; in the data active = inhibition above about 75%; inconclusive = no clear call, values can overlap the other calls; tested in HMLE shEcad cells
Calb FLC: C. albicans growth modulation with fluconazole; C. albicans CaCi-2 (fluconazole-resistant clinical isolate) + fluconazole, Alamar Blue growth, 48 h; growth inhibition, % (concentration not given with the values); 300,000 tested, 0.57% active;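 active = growth inhibition above about 58% in most replicates, limit read from the data, passing the limit was not always enough; inconclusive = exactly half the replicates above a set limit; inactive = most replicates below a set limit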;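 also: all wells also contain fluconazole at 8 µg/ml as a sub-toxic cotreatment; 0% = median of DMSO wells and 100% = median of geldanamycin control wells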
Beta apoptosis: blocks beta cell apoptosis; INS-1E cytokine-induced death, ATP luminescence, 48 h; percent of positive-control rescue, neutral wells zero; protection from apoptosis, % (test concentration not listed); 300,000 tested, 0.8% active; AID 435005;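 active = Every replicate reaches about 75%, or at least half do and their mean reaches it too, limit read from the data; inconclusive = At least half of replicates reach the limit but their mean does not; inactive = Under half of replicates reach the limit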;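 also: 0% = cytokine-treated negative control wells and 100% = positive control rescue; higher means more ATP so stronger rescue from cytokine killing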
T cruzi repl: blocks replication of Trypanosoma cruzi. T. cruzi beta-gal in NIH3T3, luminescence, 90 h. inhibition, % (concentration not given with the values). 300,000 tested, 1.4% active. AID 1885;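 active = mean inhibition across valid replicates above about 55%, limit read from the data; inconclusive = mean below that limit but half or more replicates reach it; inactive = mean below it, under half of replicates reach it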;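 also: signal also drops with host cell toxicity which is not excluded here; 0% = plate median of DMSO wells and 100% = zero luminescence signal; higher percent means less beta-gal luminescence so fewer parasites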
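Material: NIH/3T3 host cells with β-galactosidase reporter T. cruzi; Input: 5,000 host fibroblasts per well; Medium: DMEM, 2% fetal bovine serum; Compound: 50 nL DMSO compound solution per well; Schedule: 3 h host attachment, then at least 90 h co-culture; Detection: luminescent β-galactosidase signal after 60 min lysis.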
Mdm2 MdmX conf: human Mdm2/MdmX binding inhibition, confirmed | shares compounds with Mdm2-MdmX inh | 10,000 tested, 55% active | inhibition, % at 8 µM | luminescent assay; in the data active = inhibition above about 40%
FLuc counter: counter-screen for Mdm2/MdmX inhibitors: full-length luciferase; shares compounds with Mdm2-MdmX inh; SaOS-2 full-length luciferase counterscreen, luminescence; inhibition, % at 8 µM; 6,200 tested, 77% active;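 active = mean inhibition at 8 µM reaching about 37%, which flags the compound as non-specific, limit read from the data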;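 also: p53-null SaOS-2 cells with luciferase driven by a doxycycline-inducible promoter; compound on cells about two nights before reading with doxycycline added after day one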
* marks the source's active call; other numbers are inactive results.

For Cn1c2ccccc2c2cc(/C=N/NC(=O)c3ccc(O)cc3O)ccc21 the results were SKKanGAS inh -19, Mdm2-MdmX inh 2, CSC inhib 10, Calb FLC -2, Beta apoptosis 12 and T cruzi repl -9.
Screening CCCCCCCCCCOC(=O)Cn1c(COc2ccc(Cl)cc2)[n+](C)c2ccccc21 returned SKKanGAS inh 108*, Mdm2-MdmX inh 78*, CSC inhib 109*, Calb FLC inconclusive, Beta apoptosis 122*, T cruzi repl 48, Mdm2 MdmX conf 74* and FLuc counter 59*.
For CCCn1c(=O)c(C(=O)NNS(=O)(=O)c2ccc(C)cc2)c(O)c2ccccc21 the results were SKKanGAS inh inconclusive, Mdm2-MdmX inh 51*, CSC inhib 36, Calb FLC -2, Beta apoptosis 4, T cruzi repl -15, Mdm2 MdmX conf 30 and FLuc counter 85*.
`O=[N+]([O-])c1ccc(NC(=S)NCCc2ccc(F)cc2)cc1` gave SKKanGAS inh 0, Mdm2-MdmX inh 86*, CSC inhib 2, Calb FLC inconclusive, Beta apoptosis 76*, T cruzi repl 34, Mdm2 MdmX conf 63* and FLuc counter 86*.
`COc1ccc(NC2CCCN(C(=O)CCN3Cc4ccccc4C3=O)C2)cc1` (stereo not given) gave SKKanGAS inh 0, Mdm2-MdmX inh 0, CSC inhib -9, Calb FLC -1, Beta apoptosis -1 and T cruzi repl 11.
`CCOC(=O)[C@H]1[C@H]2COc3ccc(C)cc3[C@@H]2N2C(=O)c3cc(F)c(F)cc3NC(=O)[C@@]12C` gave Mdm2-MdmX inh 9, CSC inhib -16 and Beta apoptosis 3.
Screening Cc1[nH]c(N=Nc2ccccc2)nc1N=Nc1ccccc1 returned SKKanGAS inh inconclusive, Mdm2-MdmX inh 77*, CSC inhib 105*, Calb FLC -3, Beta apoptosis 100*, T cruzi repl 65*, Mdm2 MdmX conf 84* and FLuc counter 24.
`COC(=O)c1cn[nH]c1NC(=S)Nc1ccc(C)cc1Cl` gave SKKanGAS inh inconclusive, Mdm2-MdmX inh 52*, CSC inhib -8, Calb FLC 18, Beta apoptosis 7, T cruzi repl 6 and Mdm2 MdmX conf -12.
O=C(c1cccs1)c1no[n+]([O-])c1C(=O)c1cccs1 was read as SKKanGAS inh 1, Mdm2-MdmX inh 95*, CSC inhib -8, Calb FLC 15, Beta apoptosis 47, T cruzi repl 62* and Mdm2 MdmX conf -1.
`CC(OC(=O)c1ccccc1CCc1ccccc1)C(N)=O` (stereo not given) gave SKKanGAS inh -2, Mdm2-MdmX inh 8, CSC inhib 12, Calb FLC 0, Beta apoptosis -4 and T cruzi repl -13.
CN(Cc1cn[nH]c1-c1ccc(-c2ccccc2)cc1)CC1CCOCC1 was read as SKKanGAS inh 20, Mdm2-MdmX inh -16, CSC inhib -3, Calb FLC 3, Beta apoptosis -6 and T cruzi repl -15.
N#Cc1c(C(F)(F)F)cc(Cc2ccccc2)nc1SCC(=O)NCC(=O)O was read as SKKanGAS inh 0, Mdm2-MdmX inh -8, CSC inhib -3, Calb FLC -8, Beta apoptosis 0 and T cruzi repl -9.
CCOCCCN(Cc1ccco1)C(=O)c1cc2c(=O)[nH]c3ccc(C)cc3c2s1 was read as SKKanGAS inh 14, Mdm2-MdmX inh 56*, Calb FLC -2, Beta apoptosis 3, T cruzi repl 25 and Mdm2 MdmX conf 34.
For CSc1ccc(-c2nc3cnccn3c2Nc2ccc3c(c2)OCO3)cc1 the results were SKKanGAS inh -39, Mdm2-MdmX inh 55*, CSC inhib 16, Calb FLC -1, Beta apoptosis 2, T cruzi repl 9 and Mdm2 MdmX conf 11.
For C=CCNc1sc(C(=O)c2ccc(C)cc2)c(N)c1C#N the results were SKKanGAS inh -10, Mdm2-MdmX inh 22, CSC inhib -14, Calb FLC 12, Beta apoptosis -2 and T cruzi repl -5.
For COc1ccccc1C(=O)Nc1ccc(Oc2ncnc3sc(-c4ccccc4)cc23)cc1 the results were SKKanGAS inh 14, Mdm2-MdmX inh 9, CSC inhib 4, Calb FLC 9, Beta apoptosis 4 and T cruzi repl 39.
Cc1c(CC(=O)O)c(=O)oc2c(C)c(OCc3c(F)cccc3Cl)ccc12 was read as SKKanGAS inh 8, Mdm2-MdmX inh 17, CSC inhib -15, Calb FLC 11, Beta apoptosis -9 and T cruzi repl -4.
For Cc1cc(C)n2c(=O)c3ccc(Cl)cc3nc2c1C#N the results were SKKanGAS inh 23, Mdm2-MdmX inh 3, CSC inhib -12, Calb FLC 21, Beta apoptosis -9 and T cruzi repl -2.
`COc1ccc(S(=O)(=O)N2CCCC2CNC(=O)C(=O)NCCc2ccccc2)cc1` (stereo not given) gave SKKanGAS inh 0, Mdm2-MdmX inh 60*, CSC inhib 41, Calb FLC -13, Beta apoptosis 11, T cruzi repl 3, Mdm2 MdmX conf 67* and FLuc counter 64*.
CC(=O)Nc1ccc(NC(=O)CN(c2ccc(C34CC5CC(CC(C5)C3)C4)cc2)S(C)(=O)=O)cc1 was read as SKKanGAS inh -4, Mdm2-MdmX inh 56*, CSC inhib 10, Calb FLC -10, Beta apoptosis 13, T cruzi repl 53 and Mdm2 MdmX conf 29.
`CCN1/C(=C/c2ccc3cc(C)ccc3[n+]2CC)Sc2ccc3sccc3c21` gave SKKanGAS inh 115*, Mdm2-MdmX inh 101*, CSC inhib 49, Calb FLC 101*, Beta apoptosis 140*, T cruzi repl 60*, Mdm2 MdmX conf 87* and FLuc counter 17.
For Cc1nc2cc(NC(=O)Nc3cccc4ccccc34)ccc2n1C the results were SKKanGAS inh 0, Mdm2-MdmX inh -125, CSC inhib -2, Calb FLC 13, Beta apoptosis -2 and T cruzi repl 8.
COc1cc(CN(C)CC2CCCN(CCc3cccc(C(F)(F)F)c3)C2)ccc1O (stereo not given) was read as SKKanGAS inh 8, Mdm2-MdmX inh 24, CSC inhib 10, Calb FLC 2, Beta apoptosis 0 and T cruzi repl 39.
Cc1ccc(NC(=S)N2CCCC(c3nc4ccccc4[nH]3)C2)cc1 (stereo not given) was read as SKKanGAS inh 14, Mdm2-MdmX inh -6, CSC inhib -11, Calb FLC -3, Beta apoptosis 0 and T cruzi repl -1.
